# Test results: PMC7112766 (Science Advances, 2020)
# pIC50: −log10 of the molar value. “Also recorded” adds a separate entry of the source.
# What was measured:
# [1] = biological target: T1, I-A^b (Mus musculus, UniProt P14434+P14483); assay: MHC binding assay, inhibition of radiolabeled peptide binding, I-A^b
# T1 sequence (P14434 24-256): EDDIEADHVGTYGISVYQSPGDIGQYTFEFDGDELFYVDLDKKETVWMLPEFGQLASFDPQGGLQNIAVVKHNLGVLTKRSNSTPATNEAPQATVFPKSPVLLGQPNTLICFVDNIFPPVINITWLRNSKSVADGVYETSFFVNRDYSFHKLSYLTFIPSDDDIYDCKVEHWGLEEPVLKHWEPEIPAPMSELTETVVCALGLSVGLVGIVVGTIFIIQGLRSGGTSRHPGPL
# T1 sequence (P14483 28-265): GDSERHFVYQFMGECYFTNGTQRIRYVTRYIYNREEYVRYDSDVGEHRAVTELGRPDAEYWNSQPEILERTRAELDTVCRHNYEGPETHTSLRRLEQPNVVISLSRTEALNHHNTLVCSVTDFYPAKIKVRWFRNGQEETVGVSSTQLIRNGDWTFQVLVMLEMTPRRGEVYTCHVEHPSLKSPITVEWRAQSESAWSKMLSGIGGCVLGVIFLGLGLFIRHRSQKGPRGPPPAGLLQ
# Summary of the method: (§1)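 Class II MHC affinity-purified from mouse B cell lymphoma LB27.4. Complexes captured on Y3JP antibody-coated plates; bound cpm counted by microscintillation. Six peptide concentrations over a 100,000-fold range, ≥3 independent experiments. IC50 is the concentration giving 50% probe inhibition; unlabeled probe is the positive control.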
# [2] = biological target: T2, I-A^d (Mus musculus, UniProt P01921+P04228); assay: MHC binding assay, inhibition of radiolabeled peptide binding, I-A^d
# T2 sequence (P04228 24-256): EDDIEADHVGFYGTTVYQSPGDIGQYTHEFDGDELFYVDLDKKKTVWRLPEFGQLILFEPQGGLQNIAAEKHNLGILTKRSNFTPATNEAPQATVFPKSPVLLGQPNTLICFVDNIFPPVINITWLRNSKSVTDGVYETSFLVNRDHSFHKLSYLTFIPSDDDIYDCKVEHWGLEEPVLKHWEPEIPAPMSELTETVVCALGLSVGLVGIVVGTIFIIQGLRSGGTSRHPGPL
# T2 sequence (P01921 28-265): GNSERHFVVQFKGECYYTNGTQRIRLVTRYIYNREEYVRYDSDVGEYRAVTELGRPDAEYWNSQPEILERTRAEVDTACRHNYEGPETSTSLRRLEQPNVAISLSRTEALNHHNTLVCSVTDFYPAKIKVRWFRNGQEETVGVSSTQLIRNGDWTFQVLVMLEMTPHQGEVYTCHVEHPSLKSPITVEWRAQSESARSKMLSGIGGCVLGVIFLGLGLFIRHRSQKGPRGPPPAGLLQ
# Summary of the method: as §1
# [3] = biological target: T3, I-E^d (Mus musculus, UniProt P01904+P01915); assay: MHC binding assay, inhibition of radiolabeled peptide binding, I-E^d
# T3 sequence (P01904 26-255): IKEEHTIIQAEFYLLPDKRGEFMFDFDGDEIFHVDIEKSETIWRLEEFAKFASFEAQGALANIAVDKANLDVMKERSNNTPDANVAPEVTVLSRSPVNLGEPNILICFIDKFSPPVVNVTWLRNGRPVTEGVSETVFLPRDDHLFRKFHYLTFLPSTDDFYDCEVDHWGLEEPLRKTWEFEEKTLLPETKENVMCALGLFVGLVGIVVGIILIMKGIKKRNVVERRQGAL
# T3 sequence (P01915 27-264 limits assumed): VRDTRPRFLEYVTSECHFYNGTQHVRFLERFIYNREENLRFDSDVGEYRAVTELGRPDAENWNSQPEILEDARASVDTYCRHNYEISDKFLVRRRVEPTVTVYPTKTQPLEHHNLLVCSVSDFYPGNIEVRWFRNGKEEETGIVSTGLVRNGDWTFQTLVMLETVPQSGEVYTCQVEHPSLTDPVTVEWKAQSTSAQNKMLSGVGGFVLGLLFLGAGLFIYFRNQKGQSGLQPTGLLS
# [4] = system: splenocytes; assay type: cell-based, mouse; settings: for IL-17A or IFNγ responses by ELISpot: 24 hours, 37°C
# [5] = system: splenocytes; settings: mouse, in vivo
# [6] = system: S. aureus; design: species or system S. aureus strain 923, a USA300 isolate; mice; settings: mouse, in vivo
# [7] = system: tetramer^+ CD44^hi CD4^+ T cells; settings: mouse, in vivo
# [8] = system: TFH cells; settings: mouse, in vivo
Molecule,pIC50 [1],IFNγ response by ELISpot [4],"IL-17A and IFNγ responses, mice expressing H-2^d compared with H-2^b [4]",IL-17A response by ELISpot [4],IL-17A or IFNγ responses by ELISpot [4],other results
CC[C@H](C)[C@H](NC(=O)[C@H](CCC(=O)O)NC(=O)[C@H](Cc1c[nH]cn1)NC(=O)[C@@H](NC(=O)[C@H](CCCCN)NC(=O)[C@H](Cc1c[nH]c2ccccc12)NC(=O)[C@H](CC(N)=O)NC(=O)[C@@H](NC(=O)[C@H](CCC(=O)O)NC(=O)[C@@H](N)Cc1ccc(O)cc1)C(C)C)[C@@H](C)O)C(=O)N[C@@H](CCCCN)C(=O)N[C@H](C(=O)N[C@@H](CCCCN)C(=O)NCC(=O)N[C@@H](Cc1c[nH]cn1)C(=O)N[C@@H](CC(N)=O)C(=O)O)C(C)C [LkT/C],4.76,–,–,–,–,pIC50 [2]: 5.49; pIC50 [3]: 8.66
CC[C@H](C)[C@H](N)C(=O)NCC(=O)NCC(=O)N[C@@H](CC(N)=O)C(=O)NCC(=O)N[C@@H](CO)C(=O)N[C@@H](Cc1ccccc1)C(=O)N[C@@H](CC(N)=O)C(=O)N[C@@H](Cc1ccc(O)cc1)C(=O)N[C@@H](CO)C(=O)N[C@@H](CCCCN)C(=O)N[C@H](C(=O)N[C@H](C(=O)N[C@@H](CO)C(=O)N[C@@H](Cc1ccc(O)cc1)C(=O)N[C@H](C(=O)O)[C@@H](C)O)[C@@H](C)CC)[C@@H](C)O [LukE153–168],6.23,–,–,–,–,–
CC(C)[C@H](NC(=O)CNC(=O)[C@H](Cc1c[nH]c2ccccc12)NC(=O)[C@@H](N)CCCCN)C(=O)N[C@@H](CCCCN)C(=O)N[C@@H](C)C(=O)N[C@@H](CC(N)=O)C(=O)N[C@@H](CCC(=O)O)C(=O)N[C@@H](Cc1ccccc1)C(=O)N[C@H](C(=O)N[C@H](C(=O)N1CCC[C@H]1C(=O)N[C@@H](CC(=O)O)C(=O)NCC(=O)N[C@@H](CCCCN)C(=O)N[C@@H](CCCCN)C(=O)O)[C@@H](C)O)C(C)C [LukE185–200],5.39,–,–,–,–,–
"LukE: leukotoxin E, His-tagged, purified from E. coli; antigen and vaccine",–,weaker IFNγ; also recorded: moderate IFNg responses,significantly stronger IL-17A and IFNγ responses,strongest IL-17A responses; also recorded: strong IL-17A responses,minimal IL-17A or IFNγ responses; also recorded: no detectable responses,"IL-17A and IFNγ responses, vaccination compared with SSTI [5]: stronger IL-17A and IFNγ responses; LukE-specific IL-17A response after vaccination [5]: no differences in LukE-specific IL-17A responses; reduction of lesion size compared with control mice [6]: approximately 40%; protection against dermonecrosis (lesion size) after vaccination ([6]; sc): moderately strong protection against dermonecrosis; also recorded: weaker protection; LukE-specific tetramer^+ CD44^hi CD4^+ T cells after vaccination [7]: high frequencies; also recorded: strong LukE-specific T cell responses; LukE-specific TFH cells after vaccination [8]: expanded a population of LukE-specific TFH cells; also recorded: expansion of LukE-specific TFH cells"
"LukS-PV: leukocidin S-PV, purified from E. coli, GST removed; sae-regulated antigen",–,weaker IFNγ; also recorded: moderate IFNg responses,significantly stronger IL-17A and IFNγ responses,strongest IL-17A responses; also recorded: strong IL-17A responses,minimal IL-17A or IFNγ responses; also recorded: no detectable responses,–
